NR1D1 modulator = modulators of Rev-erb alpha DNA binding, primary screen, biochemical, FITC-DNA, fluorescence polarization, uHTS. Nuclear receptor subfamily 1 group D member 1 (Homo sapiens), P20393. Rev-erbα–FITC-DNA binding, 90 min. activity, % at 10 µM. 370,000 tested, 0.79% active. AID 1259318, 2017;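 active = activity above about 14%, limit read from the data; passing the limit was not always enough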;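 note: 0% = DMSO wells with 35 nM protein and 100% = DMSO wells with 750 nM protein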
ASAP1 inh = inhibitors of human ASAP1 ArfGAP activity, primary screen, biochemical, fluorescence polarization; Arf-GAP with SH3 domain, ANK repeat and PH domain-containing protein 1 (Homo sapiens), …; ASAP1-stimulated ARF1 GTP hydrolysis, GDP FP detection; inhibition, % at 16.5 µM; 360,000 tested, 0.19% active; AID 624377, 2012; in the data active = inhibition above about 25%;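 note: 0% = vehicle with enzyme and substrate and 100% = no enzyme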
sPLA2-III inh = human group III sPLA2 inhibitors, primary screen, biochemical, QFRET, BODIPY PC-A2 liposome substrate; Group 3 secretory phospholipase A2 (Homo sapiens), Q9NZ20; QFRET BODIPY PC-A2 liposome hydrolysis, fluorescence; inhibition, % at 12.2 µM; 370,000 tested, 0.56% active; AID 743126, 2013;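 active = inhibition above mean plus 3 SD of compounds lying within the high and low control bounds, cut at about 19% in these data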;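 note: 0% = median of test compound wells and 100% = no enzyme DMSO wells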
MsrA act = bovine MsrA enzyme activators, primary screen, biochemical, absorbance, HTS | Methionine sulfoxide reductase A (Bos taurus) | purified bovine MsrA, absorbance read-out | activation, % at 10.6 µM | 360,000 tested, 0.3% active | AID 602163, 2012; in the data active = activation above about 7.5%;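 note: 0% = vehicle and 100% = reference activator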
MsrA inh = bovine MsrA enzyme inhibitors, primary screen, biochemical, absorbance, HTS; purified bovine MsrA, absorbance read-out; 360,000 tested, 0.75% active; Methionine sulfoxide reductase A (Bos taurus); inhibition, % at 15.5 µM; in the data active = inhibition above about 4.5%;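 note: 0% = vehicle wells with enzyme and 100% = reference inhibitor wells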
ARFGAP1 inhibitor = inhibitors of rat ARFGAP1 GAP activity, primary screen, biochemical, fluorescence polarization, GDP tracer; Arfgap1-stimulated ARF1 GTP hydrolysis, GDP FP detection; inhibition, % at 16.5 µM; 360,000 tested, 0.26% active; AID 651572, 2012;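 active = inhibition above a per-plate limit, mean inhibition of low control wells plus 3 SD, cut at about 25% in these data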;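 note: 0% = DMSO wells with enzyme and 100% = wells lacking Arfgap1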
Target sequence (Q62848 1-136 limits assumed): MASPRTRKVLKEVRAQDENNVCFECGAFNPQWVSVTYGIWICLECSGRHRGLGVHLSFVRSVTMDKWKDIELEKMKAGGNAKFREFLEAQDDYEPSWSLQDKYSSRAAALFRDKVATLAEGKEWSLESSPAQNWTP
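Material: truncated rat Arfgap1 GAP domain; Incubation: compound-enzyme preincubation 20 min, reaction 120 min, detection 60 min, 25 °C; Read-out: percent inhibition of Arfgap1-stimulated GTP hydrolysis; Technique: FP, GDP Alexa 633 tracer displaced from anti-GDP antibody, 620/688 nm; Controls: No-Arfgap1 wells (100%) versus DMSO full-reaction wells (0%); Replication: single well per compound.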
ASAP1 inh confirm = ASAP1 GAP activity inhibitors, confirmation, biochemical, fluorescence polarization, human, triplicate; AID 624431, 2012; shares compounds with ASAP1 inh; ASAP1-stimulated Arf1 GTPase, GDP fluorescence polarization; 620 tested, 37% active; inhibition, % at 16.5 µM;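 active = mean inhibition over triplicates exceeds the hit threshold derived for the earlier primary screening run, cut at about 25% in these data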
ARFGAP1 inh conf = ARFGAP1 inhibitor hit confirmation, biochemical, fluorescence polarization, triplicate. ARFGAP1-stimulated ARF1 GTP hydrolysis, GDP tracer FP. inhibition, % at 16.5 µM. 890 tested, 30% active. shares compounds with ARFGAP1 inhibitor;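 active = average inhibition over triplicates above the hit cutoff set in the earlier primary screen, cut at about 25% in these data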;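 note: 0% = Arfgap1 plus ARF1-GTP with DMSO and 100% = wells lacking Arfgap1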
Target sequence (Q62848 whole entry, looked up): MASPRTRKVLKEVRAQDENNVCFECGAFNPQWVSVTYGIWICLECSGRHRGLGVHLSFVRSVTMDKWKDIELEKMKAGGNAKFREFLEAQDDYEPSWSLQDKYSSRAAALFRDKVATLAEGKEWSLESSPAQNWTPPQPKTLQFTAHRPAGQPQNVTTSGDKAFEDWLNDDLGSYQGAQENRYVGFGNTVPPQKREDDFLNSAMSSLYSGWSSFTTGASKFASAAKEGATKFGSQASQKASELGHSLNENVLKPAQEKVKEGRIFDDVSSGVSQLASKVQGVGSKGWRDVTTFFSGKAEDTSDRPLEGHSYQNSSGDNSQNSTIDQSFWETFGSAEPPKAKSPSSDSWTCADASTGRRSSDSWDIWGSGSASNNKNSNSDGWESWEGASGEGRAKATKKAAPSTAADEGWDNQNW
* hit, by the source's call. In the library only some 2.7% were active in any assay of this set; here they are far more common.

For Cc1onc(-c2ccc(Cl)cc2)c1-c1ccn(S(=O)(=O)c2ccccc2Cl)n1 the results were NR1D1 modulator 6.2 and sPLA2-III inh -5.5.
For Cn1c(=O)n(CCOc2ccc(Cl)cc2Cl)c2ccccc21 the results were NR1D1 modulator 1.5, ASAP1 inh 40.1*, sPLA2-III inh -4.0, MsrA act -11.7, MsrA inh -0.2, ARFGAP1 inhibitor 30.3*, ASAP1 inh confirm 47.5* and ARFGAP1 inh conf 43.8*.
`O=C(O)Cc1cccc(-c2ccccc2)c1` gave NR1D1 modulator 1.6.
O=C(NN=Cc1ccc2c(c1)OCO2)NN=Cc1ccc2c(c1)OCO2 was read as NR1D1 modulator 2.5, ASAP1 inh 33.9*, sPLA2-III inh -3.8, MsrA act -4.2, MsrA inh 3.2, ARFGAP1 inhibitor 30.7*, ASAP1 inh confirm 71.6* and ARFGAP1 inh conf 61.5*.
Screening CC(=O)Nc1ccc(NC(=O)CSc2ccc(-c3ccc(-n4ccnc4)cc3)nn2)cc1 returned NR1D1 modulator -17.7, ASAP1 inh 65.9*, sPLA2-III inh 2.2, MsrA act 0.4, MsrA inh -0.6, ARFGAP1 inhibitor 25.4*, ASAP1 inh confirm 70.6* and ARFGAP1 inh conf 72.3*.
`CCN(CC)c1ccc(C(=C2C=CC(=[N+](CC)CC)C=C2)c2ccc(S(=O)(=O)O)cc2S(=O)(=O)[O-])cc1` gave NR1D1 modulator -12.5, ASAP1 inh 118.8*, sPLA2-III inh -3.8, MsrA act -2.3, MsrA inh -0.2, ARFGAP1 inhibitor 120.9*, ASAP1 inh confirm 118.3* and ARFGAP1 inh conf 131.9*.
CCC[C@H]1[C@@H](OC(=O)NCc2ccc(C(F)(F)F)cc2)CC[C@@]23CCCN2C(=O)CCC[C@@H]13 was read as NR1D1 modulator 2.9 and sPLA2-III inh -7.5.
Screening COc1cccc(NC(=O)Cn2nnc(C(=O)Nc3cc(Cl)ccc3OC)c2N)c1 returned NR1D1 modulator 2.1, ASAP1 inh 76.8*, sPLA2-III inh -4.6, MsrA act -3.5, MsrA inh -1.3, ARFGAP1 inhibitor 137.8*, ASAP1 inh confirm 109.2* and ARFGAP1 inh conf 198.8*.
CCN(CC)CCOC(=O)c1ccc(N/C=C(/C#N)c2nc(-c3cc4ccccc4oc3=O)cs2)cc1 was read as NR1D1 modulator 1.3, ASAP1 inh 72.2*, sPLA2-III inh 3.2, MsrA act -3.1, MsrA inh 2.6, ARFGAP1 inhibitor 83.8*, ASAP1 inh confirm 98.5* and ARFGAP1 inh conf 134.0*.
O=C(NC1CCCCN(Cc2ccc(Cl)cc2)C1=O)C1C2CC3CC(C2)CC1C3 (centres undefined) was read as NR1D1 modulator 6.5 and sPLA2-III inh 4.1.
`COC(=O)c1ccc(/C=N/NC(=O)c2ccc3nc[nH]c3c2)cc1` gave NR1D1 modulator 5.6, ASAP1 inh 0.6, sPLA2-III inh -1.2, MsrA act -4.5, MsrA inh 1.2 and ARFGAP1 inhibitor 8.9.
N#CC1C(=O)Nc2cccnc21 (centres undefined) was read as NR1D1 modulator -8.6, ASAP1 inh 30.2*, sPLA2-III inh -9.3, MsrA act -3.8, MsrA inh -0.2, ARFGAP1 inhibitor 28.5*, ASAP1 inh confirm 1.2 and ARFGAP1 inh conf -2.1.
Screening CC1(C)CC(=O)C=C(C#CC2CC2)C1 returned NR1D1 modulator 0.1, ASAP1 inh -5.1, sPLA2-III inh 0.0, MsrA inh 0.1 and ARFGAP1 inhibitor -5.1.
`Cc1cc2oc3ccc(NCCCn4ccnc4)cc3c(=O)c2cc1C` gave NR1D1 modulator -28.2, ASAP1 inh 78.7*, sPLA2-III inh -25.1, MsrA act -1.5, MsrA inh -1.2, ARFGAP1 inhibitor 114.9*, ASAP1 inh confirm 127.3* and ARFGAP1 inh conf active.
For COC(=O)[C@]12C[C@H](CC(=O)N3CCN(C(=O)c4ccco4)CC3)C(=O)N(Cc3ccc(Cl)cc3Cl)C1=C[C@H](C1CCCC1)O[C@@H]2C the results were NR1D1 modulator -7.0 and sPLA2-III inh -4.7.
`COc1ccc(/C=C2\Oc3cc(OCC(N)=O)ccc3C2=O)cc1OC` gave NR1D1 modulator -4.3, ASAP1 inh 34.8*, sPLA2-III inh 1.3, MsrA act -3.0, MsrA inh 3.7, ARFGAP1 inhibitor 32.0*, ASAP1 inh confirm 47.0* and ARFGAP1 inh conf 45.2*.
Cc1ccc(-c2ccc(/C=C3\SC(N4CCOCC4)=NC3=O)o2)cc1 was read as NR1D1 modulator 9.0, ASAP1 inh 49.4*, sPLA2-III inh 1.2, MsrA act -2.9, MsrA inh 2.0, ARFGAP1 inhibitor 37.0*, ASAP1 inh confirm 115.6* and ARFGAP1 inh conf 87.2*.
Screening O=C(/C=C/c1ccco1)Nc1ccc(-c2nc3ccccc3[nH]2)cc1 returned NR1D1 modulator -3.8, ASAP1 inh 28.1*, sPLA2-III inh -2.0, MsrA act -3.0, MsrA inh 0.7, ARFGAP1 inhibitor 87.7*, ASAP1 inh confirm 70.8* and ARFGAP1 inh conf 139.1*.
Cc1ccc(Cn2cc(CN3[C@@H](Cc4ccccc4)COc4cc(Br)ccc4S3(=O)=O)nn2)cc1 was read as NR1D1 modulator 8.1 and sPLA2-III inh 4.7.
Screening Cc1ccc(/C=N/N2C(=S)SC(C)(C)C2N(O)C(=O)Nc2ccc([N+](=O)[O-])cc2)cc1 (centres undefined) returned NR1D1 modulator 2.8, ASAP1 inh 4.7, sPLA2-III inh -14.4, MsrA act -1.3, MsrA inh 2.2 and ARFGAP1 inhibitor -9.5.
For CC(C)CN1C(=O)C[C@@]2(C(=O)N(C)c3ccc(NC(=O)c4cc(F)ccc4F)cc32)C1c1ccccc1 (some centres undefined) the results were NR1D1 modulator 3.8 and sPLA2-III inh -4.6.

Compound activity as filed in PubChem.
